Bioassay records deposited in PubChem by several laboratories.
The list is not random: actives were taken first. Their share in the collection is about 3.5%.
FLuc inh counter – counter-screen for luciferase assay inhibitors: firefly luciferase inhibition; P08659; ATPLite firefly luciferase biochemical luminescence, 10 min; inhibition, % at 10 µM; hit rate 1.5% among 200,000; AID 1006;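 active means inhibition above about 50% when tested at 10 µM, limit read from the data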
Target sequence (P08659 whole entry, looked up): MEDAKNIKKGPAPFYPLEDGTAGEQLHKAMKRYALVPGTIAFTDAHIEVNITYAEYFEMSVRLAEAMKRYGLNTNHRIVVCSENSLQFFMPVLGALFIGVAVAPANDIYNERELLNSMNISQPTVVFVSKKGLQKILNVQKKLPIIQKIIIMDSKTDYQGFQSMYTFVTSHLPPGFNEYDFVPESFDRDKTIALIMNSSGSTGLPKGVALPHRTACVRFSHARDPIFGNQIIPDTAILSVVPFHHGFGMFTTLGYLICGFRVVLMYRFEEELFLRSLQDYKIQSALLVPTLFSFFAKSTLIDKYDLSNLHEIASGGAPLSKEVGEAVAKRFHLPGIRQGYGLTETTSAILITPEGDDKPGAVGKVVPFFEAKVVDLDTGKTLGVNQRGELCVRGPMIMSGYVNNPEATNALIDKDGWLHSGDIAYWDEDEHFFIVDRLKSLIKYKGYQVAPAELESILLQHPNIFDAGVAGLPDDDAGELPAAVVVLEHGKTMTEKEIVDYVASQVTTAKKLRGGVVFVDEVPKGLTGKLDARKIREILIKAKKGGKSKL
Pf gametocyte – inhibitors of late stage P. falciparum gametocyte viability | P. falciparum stage V gametocytes, ATP luminescence, 24 h | inhibition, % at 10.9 µM | hit rate 0.065% among 150,000 | AID 743093;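 active means inhibition above the mean plus 3 SD of compounds within the control limits, set per campaign, cut at about 38% in these data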;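 further: 0% = DMSO wells and 100% = medium only without gametocytes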
FLuc stim CS – firefly luciferase counter-screen for stimulation assays; P08659; ATPlite luciferase biochemical, luminescence, 10 min; 0 = ATP-free wells, 1 = DMSO control; activation factor at 10 µM; 200,000 tested, under 10 active; AID 1027;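 active means luciferase activation factor, scaled between plate controls, of at least 2 with compound at 10 µM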
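Assay system: Luciferase/luciferin reagent mix; Medium: PBS as buffer for the ATP substrate; Dosing: test compounds dosed from 2 mM stocks in 100% DMSO; Times: 10 min, room temperature; Signal: luminescence from luciferase reaction; Read-out: luciferase activation; Controls: No-ATP low control, compound-free enzyme-plus-ATP high control.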
APP 5'UTR act – activates APP 5'UTR luciferase reporter | SH-SY5Y APP 5'UTR luciferase reporter, luminescence; zero percent = DMSO vehicle wells | activation, % at 2 µM | hit rate 1% among 190,000 | AID 1276;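 active means activation above a set limit, based on mean plus 3 SD of controls, cut at about 140% in these data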
STAT1 act – activators of IFN-gamma induced STAT1 signaling. NIH 3T3 STAT1-luciferase reporter, luminescence; 100% = IFN-gamma alone, no compound. activation (% of control), % at 5.5 µM. hit rate 2.6% among 200,000;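 active means activation above the screen-wide mean activation plus 3 SD, cut at about 130% in these data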;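 further: raw ratio to IFN-gamma control signal so 100% means no change and 0% no light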
NF-kB expr up – raises NF-kB expression in human neuronal cells; fold change at 12.5 µM; NF-kB reporter expression; active compounds read high; hit rate 1.6% among 190,000; in the data active means fold change above about 3.3
STAT1 activ conf – confirmation of STAT1 signaling activators; activation (% of control), % at 5.7 µM; NIH 3T3 STAT1-luciferase reporter, IFN-gamma potentiation, luminescence; 100% = IFN-gamma EC80 alone, no compound; shares compounds with STAT1 act; hit rate 97% among 1,200;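 active means activation above a set limit carried over from the earlier primary STAT1 screen, cut at about 140% in these data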;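 further: simple ratio to median IFN-gamma plus DMSO wells so 0% means no light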
NFkB act STAT1ct – activates NF-kappaB, counter-screen to STAT1 activators; shares compounds with STAT1 act; HEK293T NF-kB luciferase reporter, TNF-alpha stimulated, luminescence; 100% = TNF-alpha with vehicle only; activation (% of control), % at 5.7 µM; hit rate 43% among 1,200;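 active means activation above the mean of solvent-only control wells plus 3 SD, set per campaign, cut at about 130% in these data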;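 further: TNF-alpha given at a submaximal dose yielding about 80% of full reporter signal; values are well signal over median control so 100% means no change and 0% no light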
STAT3 act 2 – counter-screen for STAT1 activators: human STAT3 activation | shares compounds with STAT1 act | U3A cells STAT3-luciferase reporter, IL-6, luminescence; cells lack STAT1; 100 = IL-6 alone, no compound effect | activation (% of control), % at 5.7 µM | hit rate 46% among 1,200 | AID 1316;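 active means activation above the solvent-only control well mean plus 3 SD, set per plate batch, cut at about 110% in these data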;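 further: 0% = no luminescence and 100% = median IL-6 plus DMSO wells; higher means more STAT3 reporter activation so hits are non-selective activators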
* marks the source's active call; other numbers are inactive results; . = no result given.

SMILES	FLuc inh counter	Pf gametocyte	FLuc stim CS	APP 5'UTR act	STAT1 act	NF-kB expr up	STAT1 activ conf	NFkB act STAT1ct	STAT3 act 2
CCOC(=O)N/C(N)=N/c1nc2ccccc2s1	40	-10	0.6	199*	166*	7*	210*	125	99
Cc1nc2ccc3nc(NC(=O)c4ccco4)sc3c2s1	.	1	.	125	164*	.	170*	127	109
CCn1c(C)nc2cc(C(=O)NNC(=S)Nc3ccccc3)ccc21	39	-13	0.6	185*	160*	1.9	228*	141*	118*
CC(C)(C)OC(=O)NCCOC(=O)c1[nH]cnc1C(=O)NCc1ccccc1	.	-14	.	.	.	.	.	.	.
O=C(O)c1nnn(-c2cc(C(F)(F)F)cc(C(F)(F)F)c2)c1-c1ccccc1	.	-5	.	.	.	.	.	.	.
CC(=O)c1ccc(NC(=O)c2ccc(C)c(Br)c2)cc1	12	.	0.9	203*	156*	4*	198*	140*	101
Clc1ccccc1OCc1nc(-c2ccncc2)no1	7	.	0.9	194*	162*	4.1*	184*	131	117*
COc1cccc(-c2nc3ccccc3s2)c1	75*	19	0.3	143*	156*	7.8*	207*	121	118*
NNC(=O)c1ccc2nc(-c3ccc(Br)cc3)cn2c1	25	-6	0.8	57	162*	1.8	208*	132	115*
COc1ccc(C(=O)Nc2nc(C)c(C(=O)N(C)C)s2)cc1OC	18	.	0.8	12	102	1.3	.	.	.
CCNC(=S)NNc1nnc(-c2ccccc2)c(-c2ccccc2)n1	.	14	.	.	.	.	.	.	.
O=C1c2ccccc2NC(c2cnc3ccccc3n2)N1O (configuration not stated)	34	.	0.7	74	159*	6.9*	209*	114	90
CC(C)(C)C(=O)Nc1ccc(C(=O)OC2CCCCC2)cc1	-2	.	1	133	162*	3.6*	219*	145*	133*
O=C(COc1cccnc1[N+](=O)[O-])NC1CCS(=O)(=O)C1 (configuration not stated)	-10	-9	1.1	3	110	0.99	.	.	.
Cc1cccc(C)c1NC(=O)Cn1nc(-c2ccccc2)nc1-c1ccccc1	-3	2	1	.	101	1.1	.	.	.
Cc1ccccc1C(=O)O/N=C1\CCS(=O)(=O)c2sccc21	16	-15	0.8	0	220*	5.8*	225*	146*	111*
CC1(C(=O)OCc2cc(=O)n3cc(Br)ccc3n2)CC1(Cl)Cl (configuration not stated)	7	.	0.9	82	161*	1.2	168*	124	100
Cc1cnc(NC(=O)Nc2ccc(Cl)cc2)s1	45	-16	0.6	-28	296*	26*	282*	138*	141*
Cc1cccc(Nc2n[nH]c(C)c2[N+](=O)[O-])c1	12	.	0.9	101	156*	3.7*	192*	132	106
O=C(COC(=O)c1ccccc1NC(=O)C1CC1)c1ccc2c(c1)OCCO2	72*	.	0.3	38	159*	0.59	170*	105	101
CC(C)(C)OC(=O)NC1CNNC1=O (configuration not stated)	.	-6	.	.	.	.	.	.	.
COCCCN=Cc1c(C)[nH]n(-c2ccc(Br)c(C)c2)c1=O	21	11	0.8	147*	165*	2.7	250*	122	80
CC1CCOC2(O1)C(=O)N(CN1CCN(c3ccccc3F)CC1)c1ccccc12 (configuration not stated)	-7	.	1.1	5	95	0.96	.	.	.
O=C(Nc1ccc(OC(F)(F)F)cc1)c1ccc2nccnc2c1	-1	-7	1	5	110	1.7	.	.	.
CCc1ccc(C(=O)CN2CCSC2=N)cc1	63*	2	0.4	85	159*	7.9*	209*	136*	95
SMILES	FLuc inh counter	Pf gametocyte	FLuc stim CS	APP 5'UTR act	STAT1 act	NF-kB expr up	STAT1 activ conf	NFkB act STAT1ct	STAT3 act 2
c1ccc(-c2ccc(-c3ccncn3)cc2)cc1	.	-3	.	.	.	.	.	.	.
C=CCNCCCOc1ccc(Cl)cc1Br	-1	3	1	25	99	2.1	.	.	.
O=C(Nc1nc(-c2ccc3c(c2)OCCO3)cs1)C1CCCC1	11	3	0.9	173*	156*	6.6*	188*	134*	121*
COc1ccc(-c2csc(NC(=O)c3ccco3)n2)cc1	16	.	0.8	137*	153*	4.2*	164*	127	99
O=[N+]([O-])c1cccnc1NCCc1ccccc1	2	7	1	76	151*	2.3	163*	129	117*
CC1CC(NC(=O)C2(C)CC2(Cl)Cl)CC(C)(C)C1 (configuration not stated)	-8	-10	1.1	8	99	1	.	.	.
CCc1onc(C)c1C(=O)O	-6	-7	1.1	-1	98	1.1	.	.	.
Cc1ccc(/C=[N+](\[O-])c2ccc(N(C)C)cc2)c2nsnc12	72*	-4	0.3	-61	162*	.	199*	137*	107
N#CCCN(Cc1ccccc1)C(=O)Nc1ccc2c(c1)CCO2	.	6	.	.	.	.	.	.	.
CC(=O)N1N=C(c2ccc(C)cc2)OC1c1ccc(C(C)C)cc1 (configuration not stated)	0	-42	1	116	166*	4.3*	217*	146*	146*
CC(=O)c1ccc(NC(=O)c2cc(CC(C)C)nc3ccccc23)cc1	.	-30	.	.	.	.	.	.	.
CC(C)COc1ccc(-c2cc(C(=O)NN)[nH]n2)cc1	7	5	0.9	33	153*	1.7	128	112	107
O=C(Nc1ccccc1)N1CCc2ccccc2C1	29	.	0.7	82	122	2.4	.	.	.
CCOc1ccccc1NC(=S)N1CCN(c2nc(-c3ccc(F)cc3)cs2)CC1	-8	.	1.1	8	98	0.72	.	.	.
Cc1ccsc1/C=N/NC(=O)c1sccc1C	28	-4	0.7	136*	153*	3.2	173*	130	112*
